Laboratory results published in paper PMC6289621 (Biomaterials, 2018).
Where two headings read alike, the source gives them in different places.

Assays:
[1] = test system: BC1 dhBMEC microvessels; experiment: Cytokine activation: permeability, adhesion molecules and leukocyte adhesion; assay type: cell-based, human
Outline: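 dhBMEC microvessels in collagen I channels, perfused at ~1 dyn cm⁻² with serum-free endothelial media plus 1% platelet-poor serum, with or without 10 ng mL⁻¹ TNFα for 12 h. […] ICAM-1/VCAM-1 by immunostaining; breakdown by phase contrast. Mean ± SEM.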

[2] = test system: HUVEC microvessels; experiment: Solute permeability of HUVEC microvessels; assay type: in vitro ADME, human; conditions: for Permeability differences between day two, four and six: p > 0.05; for Permeability in HUVEC microvessels relative to BC1 dhBMEC microvessels: HUVEC vs BC1 dhBMEC
[3] = test system: BC1 dhBMEC microvessels; experiment: Solute permeability of BC1 dhBMEC microvessels; assay type: in vitro ADME, human; conditions: for Permeability on days four and six compared with day two: p > 0.05
[4] = test system: pial PCV microvessels; conditions: rat, not told; cited from earlier work
[5] = test system: iPS12, KW01 and AD6 dhBMEC microvessels
[6] = cited from earlier work
[7] = Solute permeability of HUVEC microvessels; assay type: in vitro ADME, human; conditions: human
[8] = test system: iPS12, KW01 and AD6 dhBMEC microvessels; experiment: Solute permeability of dhBMEC microvessels from other iPSC lines; conditions: day two, p > 0.05 for all comparisons
[9] = biological target: P-glycoprotein (P-gp) in BC1 dhBMEC microvessels (Homo sapiens, UniProt P08183); experiment: Efflux inhibition in BC1 dhBMEC microvessels; assay type: cell-based
Chain of P-glycoprotein (P-gp) in BC1 dhBMEC microvessels (P08183 whole entry, the tested form may be a part): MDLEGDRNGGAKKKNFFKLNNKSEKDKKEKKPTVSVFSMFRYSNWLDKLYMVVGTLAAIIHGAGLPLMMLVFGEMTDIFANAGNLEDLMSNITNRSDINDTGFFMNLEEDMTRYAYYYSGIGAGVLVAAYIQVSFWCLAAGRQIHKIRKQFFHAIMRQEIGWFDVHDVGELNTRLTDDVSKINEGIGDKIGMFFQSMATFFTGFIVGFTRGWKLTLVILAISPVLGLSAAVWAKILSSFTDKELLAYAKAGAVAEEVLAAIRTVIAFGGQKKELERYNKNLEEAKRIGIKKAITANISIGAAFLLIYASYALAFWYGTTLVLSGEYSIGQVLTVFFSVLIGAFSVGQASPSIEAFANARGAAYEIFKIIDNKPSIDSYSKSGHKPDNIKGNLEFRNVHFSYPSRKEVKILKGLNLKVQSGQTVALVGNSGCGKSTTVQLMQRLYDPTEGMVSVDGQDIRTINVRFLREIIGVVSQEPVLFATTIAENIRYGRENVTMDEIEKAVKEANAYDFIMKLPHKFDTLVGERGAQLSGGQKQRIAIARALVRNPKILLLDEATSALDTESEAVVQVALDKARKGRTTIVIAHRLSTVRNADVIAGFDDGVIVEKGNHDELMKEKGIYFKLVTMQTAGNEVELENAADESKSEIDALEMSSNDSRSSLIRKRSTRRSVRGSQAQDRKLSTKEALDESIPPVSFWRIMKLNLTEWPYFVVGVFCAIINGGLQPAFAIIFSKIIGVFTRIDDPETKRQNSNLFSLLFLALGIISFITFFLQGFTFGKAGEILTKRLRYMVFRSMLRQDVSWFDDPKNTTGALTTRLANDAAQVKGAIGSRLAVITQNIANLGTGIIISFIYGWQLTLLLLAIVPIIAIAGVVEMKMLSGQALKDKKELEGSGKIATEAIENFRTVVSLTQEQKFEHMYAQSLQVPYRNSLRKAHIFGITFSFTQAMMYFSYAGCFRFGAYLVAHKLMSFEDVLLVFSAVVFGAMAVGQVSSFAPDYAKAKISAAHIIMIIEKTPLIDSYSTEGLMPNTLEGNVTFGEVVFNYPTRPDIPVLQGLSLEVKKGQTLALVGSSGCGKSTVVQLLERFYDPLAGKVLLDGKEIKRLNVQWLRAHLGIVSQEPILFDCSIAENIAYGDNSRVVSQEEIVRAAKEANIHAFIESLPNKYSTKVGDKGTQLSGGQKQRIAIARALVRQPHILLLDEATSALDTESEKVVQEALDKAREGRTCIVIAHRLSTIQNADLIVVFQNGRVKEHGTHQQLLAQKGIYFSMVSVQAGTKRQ

[10] = test system: p-glycoprotein; conditions: healthy humans, continuous infusion of tariquidar ref 80; cited from earlier work
[11] = 12-hour perfusion of 2 μM tariquidar

## TNFα
[1]; 10 ng mL^−1 TNFα, 12 hours, immunocytochemistry
  Expression of adhesion molecules ICAM-1 and VCAM-1: upregulation
[1]; 10 ng mL^−1 TNFα, 12 hours, p > 0.05 for all comparisons
  Permeability of LY, R123 or 10 kDa dextran after TNFα compared to control: did not alter
[1]; microvessels exposed to TNFα with adherent PBMCs
  Time to macroscopic breakdown of microvessels: ≤ 24 h

## Lucifer yellow [LY]
[2]; HUVEC microvessels
  Mean permeability over six days: 3.90 ± 0.16 × 10^−6 cm s^−1
  PLY / PR123 (ratio of LY to R123 permeabilities): ~ 1.3
  Permeability differences between day two, four and six: no statistically significant differences
[2]
  Permeability in HUVEC microvessels relative to BC1 dhBMEC microvessels: more than 10 fold
[3]; BC1 dhBMEC microvessels, day two
  Permeability: 2.50 ± 0.46 × 10^−7 cm s^−1
[3]; BC1 dhBMEC microvessels, over six days (days two, four, six)
  Permeability, average value across all time points: 2.84 ± 0.41 × 10^−7 cm s^−1
[3]; BC1 dhBMEC microvessels
  Permeability on days four and six compared with day two: did not increase
[3]; dhBMEC microvessels, untreated
  PLY / PR123 (ratio of LY to R123 permeabilities): ~ 1.9
[4]
  Permeability in 15 μm pial PCV microvessels: 1 – 2 × 10^−7
[5]
  Permeability differences between BC1, iPS12, KW01 and AD6 microvessels: no statistically significant differences

## OC[C@@H](O)[C@@H](O)[C@H](O)[C@H](O)CO [mannitol, d-mannitol]
[6]
  Solubility limit: around 1.4 M

## COC(=O)c1ccccc1-c1c2ccc(=N)cc-2oc2cc(N)ccc12 [R123, Rhodamine 123]
[7]
  Papp at 20 min, 5 μM: 3 ×10⁻⁶ cm/s
[2]; HUVEC microvessels
  Permeability differences between day two, four and six: no statistically significant differences
[2]
  Permeability in HUVEC microvessels relative to BC1 dhBMEC microvessels: about 20 fold
[3]; BC1 dhBMEC microvessels
  Permeability on days four and six compared with day two: remained stable
[8]
  Permeability differences between BC1, iPS12, KW01 and AD6 microvessels: no statistically significant differences

## COc1cc2c(cc1OC)CN(CCc1ccc(NC(=O)c3cc(OC)c(OC)cc3NC(=O)c3cnc4ccccc4c3)cc1)CC2 [tariquidar]
[9]; [11]
  Disruptions in paracellular permeability: not observed
  Increase in permeability of P-gp substrate Rhodamine 123: two-fold
[9]; 12 hours of tariquidar exposure
  Cytotoxicity (barrier function and microvessel structure): did not result in apparent cytotoxicity
[9]; tariquidar treated BC1 dhBMEC microvessels
  Effect on mitochondrial localization of R123: no noticeable effect
[10]
  Increase of verapamil distribution volume: 2.73 fold
